According to ChEMBL document CHEMBL5303300, “EUbOPEN Chemogenomics Library - Multiplex” (2023):
Where “and” joins values, the source holds several entries; their conditions need not be identical. Equal entries are not always repeated.

How the values were obtained:
HEK-293T = experiment: Multiplex assay against HEK293T; type: toxicity, cell-based; details: human, number of replicates 2
Procedure, shortened: (§1)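 Compound was added to live cells that had been stained at seeding with Hoechst33342, BioTracker Green Microtubule Cytoskeleton Dye, MitoTracker Red and Annexin V Alexa Fluor 680, and imaging followed on a CQ1 microscope at 37°C and 5% CO2. CellPathfinder machine-learning gating divided cells into Hoechst high-intensity objects or normal cells, normal cells into healthy, pyknosed or fragmented nuclei, and pyknosed cells into mitotic or apoptotic. Tubulin, mitochondrial-mass and membrane-permeability phenotypes are per cents of healthy-nucleus cells.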

U2OS = experiment: Multiplex assay against U2OS; type: toxicity, cell-based; details: human, number of replicates 2; procedure, shortened: as §1
[1] = 12 h, 1 µM, compound concentration 1 uM
[2] = 12 h, 10 µM, compound concentration 10 uM
[3] = 24 h, 1 µM, compound concentration 1 uM
[4] = 24 h, 10 µM, compound concentration 10 uM
[5] = 48 h, 1 µM, compound concentration 1 uM
[6] = 48 h, 10 µM, compound concentration 10 uM

Q: Which “Population Apoptotic (%)” value (HEK-293T; [1]) does the source give for `CN(C)C/C=C/C(=O)Nc1cccc(S(=O)(=O)N2CCC(NC(=O)c3n[nH]cc3NC(=O)c3c(Cl)cc(Cl)cc3Cl)CC2)c1` here?
A: 38% and 72%

Q: And the “Population Fragmented Nuclei (%)” value (HEK-293T; [1])?
A: 3% and 4%

Q: And the “Population Healthy Nuclei (%)” value (HEK-293T; [1])?
A: 89% and 87%

Q: And the “Population Hoechst High Intensity Objects (%)” value (HEK-293T; [1])?
A: 10%

Q: And the “Population Membrane Permeable-Phenotype (%)” value (HEK-293T; [1])?
A: 2% and 1%

Q: And the “Population Mitochondria Different-Phenotype (%)” value (HEK-293T; [1])?
A: 49% and 45%

Q: And the “Population Mitotic Cells (%)” value (HEK-293T; [1])?
A: 61% and 28%

Q: What about the “Population Normal (%)” value (HEK-293T; [1]) of the same molecule?
A: 89%

Q: What about the “Population Pyknosed Nuclei (%)” value (HEK-293T; [1]) of the same molecule?
A: 6% and 7%

Q: And the “Population Tubulin-Different-Phenotype (%)” value (HEK-293T; [1])?
A: 86% and 90%

Q: What about the “Total Cell Count” value (HEK-293T; [1]) of the same molecule?
A: 376 and 356

Q: What about the “Population Apoptotic (%)” value (HEK-293T; [2]) of the same molecule?
A: 87% and 90%

Q: What about the “Population Fragmented Nuclei (%)” value (HEK-293T; [2]) of the same molecule?
A: 2% and 4%

Q: What about the “Population Healthy Nuclei (%)” value (HEK-293T; [2]) of the same molecule?
A: 84% and 79%

Q: What about the “Population Hoechst High Intensity Objects (%)” value (HEK-293T; [2]) of the same molecule?
A: 16% and 14%

Q: And the “Population Membrane Permeable-Phenotype (%)” value (HEK-293T; [2])?
A: 5% and 1%

Q: And the “Population Mitochondria Different-Phenotype (%)” value (HEK-293T; [2])?
A: 87% and 88%

Q: And the “Population Mitotic Cells (%)” value (HEK-293T; [2])?
A: 12% and 9%

Q: And the “Population Normal (%)” value (HEK-293T; [2])?
A: 83% and 85%

Q: And the “Population Pyknosed Nuclei (%)” value (HEK-293T; [2])?
A: 13% and 16%

Q: What about the “Population Tubulin-Different-Phenotype (%)” value (HEK-293T; [2]) of the same molecule?
A: 96% and 97%

Q: What about the “Total Cell Count” value (HEK-293T; [2]) of the same molecule?
A: 417 and 374

Q: And the “Population Apoptotic (%)” value (HEK-293T; [3])?
A: 80%

Q: What about the “Population Fragmented Nuclei (%)” value (HEK-293T; [3]) of the same molecule?
A: 2% and 3%

Q: What about the “Population Healthy Nuclei (%)” value (HEK-293T; [3]) of the same molecule?
A: 90% and 85%

Q: What about the “Population Hoechst High Intensity Objects (%)” value (HEK-293T; [3]) of the same molecule?
A: 13% and 11%

Q: And the “Population Membrane Permeable-Phenotype (%)” value (HEK-293T; [3])?
A: 1% and 0%

Q: And the “Population Mitochondria Different-Phenotype (%)” value (HEK-293T; [3])?
A: 70% and 63%

Q: What about the “Population Mitotic Cells (%)” value (HEK-293T; [3]) of the same molecule?
A: 19% and 20%

Q: And the “Population Normal (%)” value (HEK-293T; [3])?
A: 86% and 88%

Q: And the “Population Pyknosed Nuclei (%)” value (HEK-293T; [3])?
A: 7% and 10%

Q: What about the “Population Tubulin-Different-Phenotype (%)” value (HEK-293T; [3]) of the same molecule?
A: 87% and 89%

Q: And the “Total Cell Count” value (HEK-293T; [3])?
A: 336 and 325

Q: And the “Population Apoptotic (%)” value (HEK-293T; [4])?
A: 94% and 91%

Q: And the “Population Fragmented Nuclei (%)” value (HEK-293T; [4])?
A: 2% and 4%

Q: And the “Population Healthy Nuclei (%)” value (HEK-293T; [4])?
A: 64% and 53%

Q: What about the “Population Hoechst High Intensity Objects (%)” value (HEK-293T; [4]) of the same molecule?
A: 19% and 22%

Q: What about the “Population Membrane Permeable-Phenotype (%)” value (HEK-293T; [4]) of the same molecule?
A: 3% and 4%

Q: And the “Population Mitochondria Different-Phenotype (%)” value (HEK-293T; [4])?
A: 93% and 90%

Q: And the “Population Mitotic Cells (%)” value (HEK-293T; [4])?
A: 6% and 8%

Q: And the “Population Normal (%)” value (HEK-293T; [4])?
A: 80% and 77%

Q: And the “Population Pyknosed Nuclei (%)” value (HEK-293T; [4])?
A: 32% and 42%

Q: And the “Population Tubulin-Different-Phenotype (%)” value (HEK-293T; [4])?
A: 71% and 67%

Q: And the “Total Cell Count” value (HEK-293T; [4])?
A: 381 and 319

Q: What about the “Population Apoptotic (%)” value (HEK-293T; [5]) of the same molecule?
A: 92% and 73%

Q: What about the “Population Fragmented Nuclei (%)” value (HEK-293T; [5]) of the same molecule?
A: 3% and 2%

Q: And the “Population Healthy Nuclei (%)” value (HEK-293T; [5])?
A: 86% and 82%

Q: And the “Population Hoechst High Intensity Objects (%)” value (HEK-293T; [5])?
A: 20% and 12%

Q: What about the “Population Membrane Permeable-Phenotype (%)” value (HEK-293T; [5]) of the same molecule?
A: 1%

Q: And the “Population Mitochondria Different-Phenotype (%)” value (HEK-293T; [5])?
A: 75% and 81%

Q: What about the “Population Normal (%)” value (HEK-293T; [5]) of the same molecule?
A: 79% and 87%

Q: And the “Population Pyknosed Nuclei (%)” value (HEK-293T; [5])?
A: 10% and 15%

Q: And the “Population Tubulin-Different-Phenotype (%)” value (HEK-293T; [5])?
A: 85% and 91%

Q: What about the “Total Cell Count” value (HEK-293T; [5]) of the same molecule?
A: 328 and 309

Q: What about the “Population Apoptotic (%)” value (HEK-293T; [6]) of the same molecule?
A: 78% and 71%

Q: What about the “Population Fragmented Nuclei (%)” value (HEK-293T; [6]) of the same molecule?
A: 6%

Q: What about the “Population Healthy Nuclei (%)” value (HEK-293T; [6]) of the same molecule?
A: 30% and 25%

Q: And the “Population Hoechst High Intensity Objects (%)” value (HEK-293T; [6])?
A: 14%

Q: What about the “Population Membrane Permeable-Phenotype (%)” value (HEK-293T; [6]) of the same molecule?
A: 3% and 7%

Q: And the “Population Mitochondria Different-Phenotype (%)” value (HEK-293T; [6])?
A: 90% and 76%

Q: What about the “Population Mitotic Cells (%)” value (HEK-293T; [6]) of the same molecule?
A: 21% and 28%

Q: What about the “Population Normal (%)” value (HEK-293T; [6]) of the same molecule?
A: 85%

Q: What about the “Population Pyknosed Nuclei (%)” value (HEK-293T; [6]) of the same molecule?
A: 62% and 68%

Q: What about the “Population Tubulin-Different-Phenotype (%)” value (HEK-293T; [6]) of the same molecule?
A: 65% and 78%

Q: What about the “Total Cell Count” value (HEK-293T; [6]) of the same molecule?
A: 442 and 399

Q: And the “Population Apoptotic (%)” value (U2OS; [1])?
A: 78% and 85%

Q: What about the “Population Fragmented Nuclei (%)” value (U2OS; [1]) of the same molecule?
A: 15% and 10%

Q: What about the “Population Healthy Nuclei (%)” value (U2OS; [1]) of the same molecule?
A: 50% and 56%

Q: What about the “Population Hoechst High Intensity Objects (%)” value (U2OS; [1]) of the same molecule?
A: 0%

Q: And the “Population Membrane Permeable-Phenotype (%)” value (U2OS; [1])?
A: 15% and 7%

Q: And the “Population Mitotic Cells (%)” value (U2OS; [1])?
A: 21% and 14%

Q: And the “Population Normal (%)” value (U2OS; [1])?
A: 100% and 99%

Q: And the “Population Pyknosed Nuclei (%)” value (U2OS; [1])?
A: 35% and 33%

Q: And the “Population Tubulin-Different-Phenotype (%)” value (U2OS; [1])?
A: 65% and 50%

Q: What about the “Population Apoptotic (%)” value (U2OS; [2]) of the same molecule?
A: 80% and 82%

Q: What about the “Population Fragmented Nuclei (%)” value (U2OS; [2]) of the same molecule?
A: 8% and 13%

Q: What about the “Population Healthy Nuclei (%)” value (U2OS; [2]) of the same molecule?
A: 15% and 11%

Q: What about the “Population Hoechst High Intensity Objects (%)” value (U2OS; [2]) of the same molecule?
A: 0%

Q: What about the “Population Membrane Permeable-Phenotype (%)” value (U2OS; [2]) of the same molecule?
A: 80% and 83%

Q: And the “Population Mitochondria Different-Phenotype (%)” value (U2OS; [2])?
A: 45% and 66%

Q: And the “Population Mitotic Cells (%)” value (U2OS; [2])?
A: 19% and 17%

Q: What about the “Population Normal (%)” value (U2OS; [2]) of the same molecule?
A: 99% and 100%

Q: And the “Population Pyknosed Nuclei (%)” value (U2OS; [2])?
A: 76% and 75%

Q: And the “Population Tubulin-Different-Phenotype (%)” value (U2OS; [2])?
A: 100% and 83%

Q: And the “Population Apoptotic (%)” value (U2OS; [3])?
A: 65% and 93%

Q: What about the “Population Fragmented Nuclei (%)” value (U2OS; [3]) of the same molecule?
A: 25% and 9%

Q: And the “Population Healthy Nuclei (%)” value (U2OS; [3])?
A: 29% and 40%

Q: What about the “Population Hoechst High Intensity Objects (%)” value (U2OS; [3]) of the same molecule?
A: 0%

Q: And the “Population Membrane Permeable-Phenotype (%)” value (U2OS; [3])?
A: 6% and 13%

Q: What about the “Population Mitochondria Different-Phenotype (%)” value (U2OS; [3]) of the same molecule?
A: 13% and 20%

Q: And the “Population Normal (%)” value (U2OS; [3])?
A: 100%

Q: What about the “Population Pyknosed Nuclei (%)” value (U2OS; [3]) of the same molecule?
A: 45% and 50%
